These results are taken from PMC3809033 (Clinical pharmacology and therapeutics, 2011).

Each structure is given as a SMILES string.

One assay deals with T1, 5-HT2C receptor (Homo sapiens, UniProt P28335).
T1 sequence (P28335 33-458): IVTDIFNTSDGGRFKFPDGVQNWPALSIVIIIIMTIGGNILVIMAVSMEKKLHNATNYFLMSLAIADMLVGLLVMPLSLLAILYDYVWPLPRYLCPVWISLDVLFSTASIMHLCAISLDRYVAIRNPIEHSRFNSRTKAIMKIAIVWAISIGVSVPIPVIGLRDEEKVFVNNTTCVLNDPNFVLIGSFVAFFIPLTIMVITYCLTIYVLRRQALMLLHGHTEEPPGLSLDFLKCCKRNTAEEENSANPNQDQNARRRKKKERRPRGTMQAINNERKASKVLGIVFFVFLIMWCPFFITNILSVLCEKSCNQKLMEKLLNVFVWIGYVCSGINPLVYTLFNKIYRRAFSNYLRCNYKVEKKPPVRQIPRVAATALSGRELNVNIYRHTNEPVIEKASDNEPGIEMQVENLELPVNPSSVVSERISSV
In words: radioligand competition binding. The conditions noted are these: read-out: [drawing 1] / In vitro; Cheng-Prusoff; details in supplement. Summed up:
(§1)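 Test compound (purity >98%) was run in competition against radioligand binding at six concentrations from 10 nmol/l to 100 μmol/l to build concentration–response curves. IC50 (50% displacement of bound radioligand) was obtained by nonlinear fitting. Ki was derived with Cheng–Prusoff, using free radioligand concentration and each radioligand's KD, and expressed as pKi.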

For a further assay, the target named is 5-HT6 receptor (Homo sapiens, UniProt P50406). In words: radioligand competition binding. The conditions noted are these: read-out: [drawing 1] / In vitro; Cheng-Prusoff; details in supplement. The procedure, abridged: as §1
5-HT6 receptor, sequence (P50406 whole entry): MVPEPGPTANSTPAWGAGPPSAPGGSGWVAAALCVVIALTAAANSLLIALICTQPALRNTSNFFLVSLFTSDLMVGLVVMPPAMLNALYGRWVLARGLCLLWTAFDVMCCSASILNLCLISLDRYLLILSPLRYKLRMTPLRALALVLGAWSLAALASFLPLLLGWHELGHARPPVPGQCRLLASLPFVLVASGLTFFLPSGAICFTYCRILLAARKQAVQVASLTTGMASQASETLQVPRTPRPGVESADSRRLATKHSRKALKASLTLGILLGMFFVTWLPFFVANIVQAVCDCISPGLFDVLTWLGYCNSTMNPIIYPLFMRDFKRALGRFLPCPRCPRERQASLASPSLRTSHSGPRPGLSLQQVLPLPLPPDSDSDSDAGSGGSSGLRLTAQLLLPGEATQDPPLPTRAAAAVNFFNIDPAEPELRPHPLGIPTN
Assay [1] addresses dopamine transporter (DAT) (Homo sapiens, UniProt Q01959). In words: radioligand competition binding. The conditions noted are these: read-out: [drawing 1] / In vitro; Cheng-Prusoff; details in supplement. The procedure, abridged: as §1
In general terms: Displacement assays read how much labelled ligand stays bound in the presence of the test substance.

The target of assay [2] is norepinephrine transporter (Homo sapiens, UniProt P23975). In words: radioligand competition binding. The conditions noted are these: read-out: [drawing 1] / In vitro; Cheng-Prusoff; details in supplement. Summed up:
as §1

The target of a further assay is 5-HT2B receptor (Homo sapiens, UniProt P41595). In words: radioligand competition binding. Particulars: read-out: [drawing 1] / In vitro; Cheng-Prusoff; details in supplement. The procedure, abridged:
as §1

In a further assay the target is serotonin transporter (Homo sapiens, UniProt P31645). In words: radioligand competition binding. Particulars: read-out: [drawing 1] / In vitro; Cheng-Prusoff; details in supplement. Summed up:
as §1

In the next assay the target is 5-HT2A receptor (Homo sapiens, UniProt P28223). In words: inositol phosphate release, antagonist mode. Type of assay: cell-based. Particulars: receptor activated by 1 μmol/l 5-HT.
5-HT2A receptor, sequence (P28223 whole entry): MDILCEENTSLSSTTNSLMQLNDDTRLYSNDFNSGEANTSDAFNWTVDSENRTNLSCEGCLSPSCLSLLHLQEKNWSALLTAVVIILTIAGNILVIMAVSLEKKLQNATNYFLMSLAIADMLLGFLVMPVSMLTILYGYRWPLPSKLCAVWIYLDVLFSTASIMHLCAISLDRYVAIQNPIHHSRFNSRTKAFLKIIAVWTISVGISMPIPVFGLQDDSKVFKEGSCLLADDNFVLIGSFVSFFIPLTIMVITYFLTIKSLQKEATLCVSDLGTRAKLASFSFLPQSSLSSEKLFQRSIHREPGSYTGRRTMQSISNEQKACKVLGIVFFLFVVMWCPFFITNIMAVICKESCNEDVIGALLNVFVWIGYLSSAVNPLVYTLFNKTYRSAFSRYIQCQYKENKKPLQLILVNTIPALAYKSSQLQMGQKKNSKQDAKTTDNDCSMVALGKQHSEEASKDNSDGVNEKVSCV
A further assay deals with 5-HT7 receptor (Homo sapiens, UniProt P34969). In words: radioligand competition binding. The conditions noted are these: read-out: [drawing 1] / In vitro; Cheng-Prusoff; details in supplement. The procedure, abridged:
as §1

norepinephrine transporter, sequence (P23975 whole entry): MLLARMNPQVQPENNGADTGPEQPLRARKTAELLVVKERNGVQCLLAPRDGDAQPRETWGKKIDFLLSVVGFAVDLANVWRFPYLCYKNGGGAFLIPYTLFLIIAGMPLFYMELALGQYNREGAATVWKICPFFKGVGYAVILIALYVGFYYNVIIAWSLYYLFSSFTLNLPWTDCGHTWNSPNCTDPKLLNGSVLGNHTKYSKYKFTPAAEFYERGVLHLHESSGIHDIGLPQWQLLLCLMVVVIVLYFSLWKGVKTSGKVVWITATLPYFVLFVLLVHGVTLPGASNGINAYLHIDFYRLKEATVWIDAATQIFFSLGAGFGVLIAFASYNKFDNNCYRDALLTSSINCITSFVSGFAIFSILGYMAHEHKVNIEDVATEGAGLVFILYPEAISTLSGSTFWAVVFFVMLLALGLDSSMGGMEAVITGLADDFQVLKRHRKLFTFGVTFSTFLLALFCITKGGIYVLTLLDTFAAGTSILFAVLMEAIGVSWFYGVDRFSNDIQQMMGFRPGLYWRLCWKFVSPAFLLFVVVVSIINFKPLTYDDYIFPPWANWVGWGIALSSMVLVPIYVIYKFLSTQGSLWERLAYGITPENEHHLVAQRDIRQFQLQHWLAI
5-HT2B receptor, sequence (P41595 whole entry): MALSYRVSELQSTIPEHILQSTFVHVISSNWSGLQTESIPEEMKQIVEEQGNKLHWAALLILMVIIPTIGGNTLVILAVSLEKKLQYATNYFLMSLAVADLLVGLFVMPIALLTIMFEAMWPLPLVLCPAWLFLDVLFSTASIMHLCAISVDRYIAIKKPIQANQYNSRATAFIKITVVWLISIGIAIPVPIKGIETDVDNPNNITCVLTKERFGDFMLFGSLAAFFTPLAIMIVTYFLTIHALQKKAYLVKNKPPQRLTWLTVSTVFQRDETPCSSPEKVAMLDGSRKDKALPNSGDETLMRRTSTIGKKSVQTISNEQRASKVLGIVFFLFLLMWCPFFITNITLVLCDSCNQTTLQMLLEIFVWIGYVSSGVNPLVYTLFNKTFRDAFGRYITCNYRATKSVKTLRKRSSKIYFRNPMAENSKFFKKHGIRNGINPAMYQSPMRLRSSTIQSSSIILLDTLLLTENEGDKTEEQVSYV
5-HT7 receptor, sequence (P34969 whole entry): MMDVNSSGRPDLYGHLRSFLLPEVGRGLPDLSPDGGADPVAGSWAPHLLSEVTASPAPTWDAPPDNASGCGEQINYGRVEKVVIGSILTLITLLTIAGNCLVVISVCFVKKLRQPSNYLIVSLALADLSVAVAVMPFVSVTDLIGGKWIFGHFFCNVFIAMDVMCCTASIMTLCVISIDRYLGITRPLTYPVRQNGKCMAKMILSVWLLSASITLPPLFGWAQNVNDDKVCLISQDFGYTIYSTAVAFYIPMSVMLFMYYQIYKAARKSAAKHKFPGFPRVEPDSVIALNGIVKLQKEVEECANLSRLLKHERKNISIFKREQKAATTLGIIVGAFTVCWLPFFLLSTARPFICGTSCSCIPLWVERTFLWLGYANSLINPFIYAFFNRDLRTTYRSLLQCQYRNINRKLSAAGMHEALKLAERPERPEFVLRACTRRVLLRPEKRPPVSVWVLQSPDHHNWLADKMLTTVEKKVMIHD
dopamine transporter (DAT), sequence (Q01959 whole entry): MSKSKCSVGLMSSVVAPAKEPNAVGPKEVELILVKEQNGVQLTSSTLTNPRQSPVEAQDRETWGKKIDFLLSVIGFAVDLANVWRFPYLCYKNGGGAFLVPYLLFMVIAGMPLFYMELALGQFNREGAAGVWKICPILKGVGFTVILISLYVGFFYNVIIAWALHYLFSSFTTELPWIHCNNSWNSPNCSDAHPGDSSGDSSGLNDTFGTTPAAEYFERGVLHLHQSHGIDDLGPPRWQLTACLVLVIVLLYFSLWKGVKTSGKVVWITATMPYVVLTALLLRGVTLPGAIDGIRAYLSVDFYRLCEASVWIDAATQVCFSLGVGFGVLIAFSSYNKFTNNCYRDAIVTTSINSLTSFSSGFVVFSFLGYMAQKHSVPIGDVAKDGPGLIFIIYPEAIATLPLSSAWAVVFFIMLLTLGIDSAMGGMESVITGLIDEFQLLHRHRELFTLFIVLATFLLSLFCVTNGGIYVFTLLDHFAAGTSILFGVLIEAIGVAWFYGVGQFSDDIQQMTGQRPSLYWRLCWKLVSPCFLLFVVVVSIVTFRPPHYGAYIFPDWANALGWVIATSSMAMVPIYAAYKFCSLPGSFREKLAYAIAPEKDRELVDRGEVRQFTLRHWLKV
serotonin transporter, sequence (P31645 whole entry): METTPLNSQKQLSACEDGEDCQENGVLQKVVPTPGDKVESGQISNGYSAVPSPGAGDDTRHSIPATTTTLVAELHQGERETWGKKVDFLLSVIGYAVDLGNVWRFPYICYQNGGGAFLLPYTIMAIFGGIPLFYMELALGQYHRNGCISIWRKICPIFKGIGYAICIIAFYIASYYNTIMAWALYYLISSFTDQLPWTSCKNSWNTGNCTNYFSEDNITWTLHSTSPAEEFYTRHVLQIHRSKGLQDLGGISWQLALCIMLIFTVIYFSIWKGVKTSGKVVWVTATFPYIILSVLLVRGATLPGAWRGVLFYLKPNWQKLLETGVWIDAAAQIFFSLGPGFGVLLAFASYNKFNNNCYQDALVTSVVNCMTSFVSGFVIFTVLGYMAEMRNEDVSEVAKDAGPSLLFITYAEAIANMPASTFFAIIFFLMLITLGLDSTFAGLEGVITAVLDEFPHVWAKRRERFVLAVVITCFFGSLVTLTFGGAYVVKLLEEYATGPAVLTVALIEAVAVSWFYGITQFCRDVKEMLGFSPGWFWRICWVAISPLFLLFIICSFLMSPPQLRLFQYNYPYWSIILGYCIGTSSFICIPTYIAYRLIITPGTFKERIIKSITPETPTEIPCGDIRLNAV

Consider `CN(C)CCC=C1c2ccccc2C=Cc2ccccc21` [cyclobenzaprine], for which the Ki on 5-HT2C receptor turned out to be 57 nM; at 5-HT6 receptor, 145 nM; in assay [1], 5490 nM; in assay [2], 36 nM; at 5-HT2B receptor, 154 nM; on serotonin transporter it was 108 nM. Besides, at 5-HT7 receptor, the Ki was 151 nM. For the same compound, the Kb (commonly the affinity of an antagonist, worked out from how it opposes an agonist) at 5-HT2A receptor amounted to 28.8 ± 2.49 nM.
